We go through one compound from paper PMC2996727 (Biochemistry, 2009).

The target in this experiment is T1, YfcG (Escherichia coli, UniProt P77526).
T1 sequence (P77526 1-215): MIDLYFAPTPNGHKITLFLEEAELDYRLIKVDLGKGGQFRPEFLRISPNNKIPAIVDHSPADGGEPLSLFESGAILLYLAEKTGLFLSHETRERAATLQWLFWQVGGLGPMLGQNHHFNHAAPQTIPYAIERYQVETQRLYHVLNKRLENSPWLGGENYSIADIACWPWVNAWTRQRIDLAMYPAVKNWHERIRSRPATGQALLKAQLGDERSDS
Kind of experiment: intrinsic fluorescence titration. The experiment is classed as binding. Put shortly: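 Purified enzyme titrated with thiol and disulfide ligands at 25 °C, monitoring the protein's intrinsic fluorescence; dissociation constants derived from the titration.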

Usually Kd stands for a measure of binding affinity in units of concentration. A higher Kd goes with lower affinity. As for `N[C@@H](CCC(=O)N[C@@H](CS(=O)(=O)O)C(=O)NCC(=O)O)C(=O)O` [GSO3^−], binding was characterised by a dissociation constant (Kd) of 23 ± 5 µM.
